Data on 13 compounds can be found in ChEMBL document CHEMBL1147211, “Synthetic N-pyridinyl(methyl)-indol-3-ylpropanamides as new potential immunosuppressive agents” (Eur J Med Chem, 2007).

The structures appear in SMILES notation. Calls of active or inactive are those of the source. No cut-off for these calls is given here.

In general, inhibition refers to the share of the control response that was lost under treatment. As usually defined, the IC50 is the point on the concentration scale where inhibition reaches its midpoint. In general, Inhibition refers to the relative decrease from the control value, in per cent. Read a high Inhibition as strong suppression.

Test [1] deals with Splenocyte. Put plainly: (§1) Antiproliferative activity against ConA-stimulated mouse splenocytes at 90 uM after 72 hrs by MTT assay. The format is functional. In a few lines:
(§2)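 Spleens pooled from two 8-week-old female C57BL/6 mice were homogenized in HBSS, and red cells were lysed with 20 mM Tris-HCl/140 mM NH4Cl. Cells were seeded at 1.5×10^5/well and stimulated with 1 ug/mL ConA plus compound in complete RPMI with 50 µM mercaptoethanol, at 37 °C and 5% CO2 for 72 h. Read-out was MTT for 4 h and OD at 570 nm, in sextuplicate. Inhibition was calculated as (OD control − OD treated)/OD control × 100.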
(Tetrazolium dyes change colour on reduction, which living cells bring about.)

In test [2] the test system is Splenocyte. Put plainly: (§3) Antiproliferative activity against ConA-stimulated mouse splenocytes at 30 uM after 72 hrs by MTT assay. It is filed as functional. In a few lines:
as §2

Test [3] can be described thus: as §1. It is filed as functional. The note with it: Splenocyte. In a few lines: as §2
Test [4] concerns Splenocyte. Put plainly: Inhibition of mitogen dependent T cell proliferation in mouse splenocytes. It is filed as functional, cell-based. In short, it runs like this: as §2
Test [5] in a line: Cytotoxicity assessed as cell viability of ConA-stimulated mouse splenocytes at 100 uM after 48 hrs by MTT assay.
The nature of test [6]: as §3. It is filed as functional. To be noted: Splenocyte. In a few lines:
as §2

A short description of test [7]: Antiproliferative activity against PHA-stimulated human peripheral blood lymphocytes assessed as [3H]thymidine uptake after 48 hrs. It is filed as functional. The note with it: PBL. In short, it runs like this: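 Human PBL from healthy donors were isolated by Ficoll-Hypaque and seeded at 1×10^5/well. They were stimulated with 0.3 µg/mL PHA plus compound (6.25–100 µM; DMSO stock diluted in complete RPMI) at 37 °C and 5% CO2 for 48 h. [3H]thymidine (1 µCi/well) was added for the last 6–8 h, and uptake was counted by beta counter, in sextuplicate. Values are mean ± SEM of three independent experiments.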

The subject of a further test is Mus musculus. Put plainly: Inhibition of DTH foot-pad swelling in orally dosed BALB/C mouse after 5 days. It is filed as functional. In a few lines: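 Female BALB/c mice, 8–9 weeks old and five per group, were primed i.v. with 5×10^6 SRBC in PBS. Compound in olive oil was given orally once daily for five days, from priming until challenge. On day 4, 3–4×10^8 SRBC were injected into the right hind footpad and PBS into the left. Footpad swelling difference was measured 24 h later, and inhibition was expressed relative to control mice.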

`O=C(CCc1cn(Cc2ccccc2)c2ccccc12)Nc1ccncc1`: the result in the test on Splenocyte [1] and with Splenocyte [2] was inactive.

On to `O=C(CCc1cn(Cc2ccc(Cl)cc2)c2ccccc12)Nc1ccncc1`, for which, in test [3], at 90 µM the inhibition was 87%. Further, the figures for the IC50 (in the test with Splenocyte [4]; in test [7]) were 17 µM and 25 µM, respectively. Further, in test [5], the Cell viability amounted to 95%. The compound further yielded an inhibition at 30 µM in test [6] of 19%. In the test on Mus musculus, this compound gave an Inhibition of 69%.

In test [3], `O=C(CCc1cn(Cc2ccccc2)c2ccccc12)NCc1cccnc1` gave an inhibition at 90 µM of 38%. For the same compound, the inhibition at 30 µM in test [6] is 20%.

As for `O=C(CCc1c[nH]c2ccccc12)NCc1cccnc1`, in test [3], the inhibition at 90 µM turned out to be 38%. The inhibition at 30 µM in test [6] came to 38%.

For `Cc1cc(C)nc(NC(=O)CCc2cn(Cc3ccc(Cl)cc3)c3ccccc23)c1`, the outcome in the test with Splenocyte [1] and with Splenocyte [2] was inactive.

With `Cc1cc(C)nc(NC(=O)CCc2cn(Cc3ccccc3)c3ccccc23)c1`, the result with Splenocyte [1] and in the test with Splenocyte [2] was inactive.

As for `Cn1cc(CCC(=O)NCc2cccnc2)c2cc(Cl)ccc21`, in test [3], at 90 µM the inhibition was 37%. Moreover, at 30 µM the inhibition in test [6] was 22%.

In test [3], `O=C(CCc1cn(Cc2ccc(Cl)cc2)c2ccccc12)NCc1cccnc1` gave an inhibition at 90 µM of 55%. Further, at 30 µM the inhibition in test [6] was 27%.

For `Cc1cc(C)nc(NC(=O)CCc2c[nH]c3ccccc23)c1`, at 90 µM the inhibition in test [3] was 76%. The inhibition at 30 µM in test [6] came to 22%.

With `O=C(CCc1cn(Cc2ccc(Cl)cc2)c2ccc(Cl)cc12)NCc1cccnc1`, the result in the test on Splenocyte [1] and in the test on Splenocyte [2] was inactive.

On to `O=C(CCc1c[nH]c2ccccc12)Nc1ccncc1`, for which the result in the test with Splenocyte [1] and in the test with Splenocyte [2] was inactive.

Take `Cn1cc(CCC(=O)Nc2ccncc2)c2cc(Cl)ccc21`: the result in the test on Splenocyte [1] and in the test with Splenocyte [2] was inactive.

With `Cc1cc(C)nc(NC(=O)CCc2cn(Cc3ccc(Cl)cc3)c3ccc(Cl)cc23)c1`, the outcome with Splenocyte [1] and with Splenocyte [2] was inactive.
